Activity calls are given as the source filed them.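 How the source made its calls: active means cAMP rise above 50% of the positive control response, mean of two replicates; inactive means cAMP rise at or below 50% of control.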
System: human washed platelets, cAMP competitive ELISA, 5 min
Test: platelet cAMP elevation by compounds, confirmation, counter-screen for platelet activation inhibitor project, cell-based, competitive ELISA, PGE1 reference (AID 2645)
Details: at 10 µM; hits give high values
Summary of the method: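 schedule = 5 min compound treatment | system = washed donor platelets | repeats = duplicates | signal = competitive cAMP ELISA, platelet lysates, 0.5% Triton X-100, 0.1 M HCl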

For C/C(=N/NC(=O)C1CCCC1)c1ccc(NC(=O)C(F)(F)F)cc1, which cAMP induction, % of PGE1 is on record?
The cAMP induction, % of PGE1 was -25% (inactive).

Which cAMP induction, % of PGE1 does the source give for CCC(CC)=N/N=C/c1c(O)n(CC)c2cc(C3=NNC(=O)CC3)ccc12 here?
Its cAMP induction, % of PGE1 is 109%.

COc1cc2c(cc1OC)-c1cc(Nc3ccc(F)cc3)nc(=O)n1CC2 was tested. Which cAMP induction, % of PGE1 did it give?
The cAMP induction, % of PGE1 was 210%.

For Cc1[nH]c(=O)c(C#N)c(C)c1CSc1ncccn1, which cAMP induction, % of PGE1 is on record?
Its cAMP induction, % of PGE1 is 55.4%.

Which cAMP induction, % of PGE1 does the source give for COc1ccc(/C=N/N(C)c2cc(=O)n(C)c(=O)[nH]2)cc1OC here?
Its cAMP induction, % of PGE1 is 136%.

COC(=O)CS(=O)(=O)c1ccc2c(c1)CC(=O)N2 was tested. Which cAMP induction, % of PGE1 did it give?
Its cAMP induction, % of PGE1 is 57.2%.

With O=C(Nc1cccc(NC(=O)c2ccccc2Cl)c1)c1ccco1 as the compound, how does the cAMP induction, % of PGE1 read?
The cAMP induction, % of PGE1 was -18.7% (inactive).

Which cAMP induction, % of PGE1 does the source give for COc1cc2c(cc1OC)/C(=C/C(=O)c1ccc(NC(C)=O)cc1)NCC2 here?
The cAMP induction, % of PGE1 was 67.8%.

Which cAMP induction, % of PGE1 does the source give for Cc1ccc(-n2c(N)c(C#N)c(-c3ccccc3)c(C#N)c2=O)cc1 here?
Its cAMP induction, % of PGE1 is -16.7% (inactive).

Which cAMP induction, % of PGE1 does the source give for O=c1[nH]c2c(s1)C=Nc1ccccc1N2 here?
The cAMP induction, % of PGE1 was 163%.

COc1ccccc1C(=O)Nc1c[nH]c(=O)[nH]c1=O was tested. Which cAMP induction, % of PGE1 did it give?
The cAMP induction, % of PGE1 was 97.7%.

With COc1cc2c(cc1OC)-c1cc(Nc3ccccc3C)nc(=O)n1CC2 as the compound, how does the cAMP induction, % of PGE1 read?
The cAMP induction, % of PGE1 was 638%.

Which cAMP induction, % of PGE1 does the source give for COc1cc2c(cc1OC)-c1cc(N3CCc4ccccc43)nc(=O)n1CC2 here?
The cAMP induction, % of PGE1 was 74.8%.

For CCOc1cc(/C=N/NC(N)=O)cc(Br)c1OCC(=O)Nc1ccccc1C, which cAMP induction, % of PGE1 is on record?
The cAMP induction, % of PGE1 was 155%.

Which cAMP induction, % of PGE1 does the source give for COc1ccccc1-n1cc(-c2ccc(Cl)cc2)[nH]c1=O here?
Its cAMP induction, % of PGE1 is 32.2% (inactive).

COc1cc2c(cc1OC)-c1cc(N3CCCCCC3)nc(=O)n1CC2 was tested. Which cAMP induction, % of PGE1 did it give?
Its cAMP induction, % of PGE1 is 83.7%.
